In article PMC4011022 (Molecular cell, 2014):
Like-named read-outs stand apart in the source and are kept apart here.

Columns and labels:
[1] = target: T1, CK2α (casein kinase-2 catalytic subunit) (Homo sapiens, UniProt P68400); experiment: competition of [3H]IP6 radioligand binding to purified recombinant GST-CK2α
[2] = target: T1, CK2α (casein kinase-2 catalytic subunit); format: binding
Outline: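 GST-tagged CK2α was expressed in E. coli and purified. Twenty μg, held on glutathione beads, was incubated overnight at 4 °C with [3H]IP6 (10–20 Ci/mmol) in 40 mM Tris pH 8.0, 150 mM NaCl, 1 mM MgCl2, 4% glycerol and 0.1% Triton. Unlabeled IP6 was added over a concentration series as competitor. Controls were buffer or GST alone. Data are mean ± SE of at least three independent experiments.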

T1 sequence (P68400 whole entry): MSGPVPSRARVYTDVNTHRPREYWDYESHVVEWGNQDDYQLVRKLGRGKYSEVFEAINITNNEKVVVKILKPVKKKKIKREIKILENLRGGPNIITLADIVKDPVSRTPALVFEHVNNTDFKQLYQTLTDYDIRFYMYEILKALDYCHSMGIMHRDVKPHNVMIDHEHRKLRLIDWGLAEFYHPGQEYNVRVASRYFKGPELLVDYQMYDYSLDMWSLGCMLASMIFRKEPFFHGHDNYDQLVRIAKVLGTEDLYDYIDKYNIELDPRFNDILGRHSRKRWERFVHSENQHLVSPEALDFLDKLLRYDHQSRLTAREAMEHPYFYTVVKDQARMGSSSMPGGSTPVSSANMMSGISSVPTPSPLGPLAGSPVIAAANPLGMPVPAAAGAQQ

O=P(O)(O)O[C@H]1[C@@H](OP(=O)(O)O)[C@H](OP(=O)(O)O)[C@@H](OP(=O)(O)OP(=O)(O)O)[C@H](OP(=O)(O)O)[C@H]1OP(=O)(O)O [IP7]
IC50 [1]: ~0.4 µM

O=P(O)(O)O[C@H]1[C@H](OP(=O)(O)O)[C@@H](OP(=O)(O)O)[C@H](OP(=O)(O)O)[C@@H](OP(=O)(O)O)[C@H]1OP(=O)(O)O [IP6]
IC50 [2]: 14 µM
